Each block holds one compound with its values, some of them ahead of it.
Legend:
[1] = Cytotoxicity against human TZM-bl cells assessed as cell viability; assay type: cell-based
Summary of the method: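 TZM-bl cells (1 × 10^5 cells/mL) exposed to various compound concentrations in parallel with the antiviral assay timing. Averaged from at least three independent experiments.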

[2] = tested on: Human immunodeficiency virus 1; test: Antiviral activity against HIV 1 NL4-3 infected in human TZM-bl cells after 48 hrs by luciferase reporter gene assay; assay type: functional, organism-based; details: Human immunodeficiency virus 1, NL4-3, TZM-bl
Summary of the method: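 Single-round infection of TZM-bl cells with HIV-1 NL4-3 at 200 TCID50, in the presence of eight fourfold serial dilutions of compound. After 48 h, luciferase was read as RLU. Highest concentration tested was 20 μM.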

[3] = Ratio of CC50 for human TZM-bl cells to EC50 for HIV 1 NL4-3 infected in human TZM-bl cells
[4] = Ratio of CC50 for human TZM-bl cells to EC50 for HIV 1 RTMDR infected in human TZM-bl cells
[5] = tested on: Human immunodeficiency virus 1; test: Antiviral activity against HIV1 RTMDR in human […] cells after 48 hrs by luciferase reporter gene assay; assay type: functional, organism-based; details: Human immunodeficiency virus 1, RTMDR
Summary of the method: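 Single-round infection of TZM-bl cells with 200 TCID50 virus plus test sample in eight fourfold dilutions; 48 h incubation, then Bright Glo luciferase read. Highest tested concentration 20 μM.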

[6] = Chemical stability of the compound in 1% HCl assessed as compound remaining at 1 min by HPLC analysis; assay type: physicochemical; details: read-out: Stability
Summary of the method: (§1)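 Compound (1 mg) dissolved in MeOH (0.5 mL), 1% HCl (0.2 mL) added, shaken at room temperature. Remaining compound measured by reversed-phase HPLC (ODS2 column, 30% water/70% MeOH) as area % purity at the stated time.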

[7] = Chemical stability of the compound in 1% HCl assessed as compound remaining at 30 min by HPLC analysis; assay type: physicochemical; details: read-out: Stability; summary of the method: as §1

Structure (SMILES): CCc1cc(=O)c2ccc(OCc3cc(OC)cc(OC)c3)c(COC(=O)C34CCC(C)(C(=O)O3)C4(C)C)c2o1 (configuration not stated)
CC50 [1]: > 36.3 µM
EC50 [2]: 22.2 µM
Ratio CC50/EC50 [3]: 1.64

Structure (SMILES): CCOc1ccc2c(=O)cc(CC)oc2c1CN1CCN(C(=O)C(=O)c2cccs2)CC1
CC50 [1]: > 22 µM
EC50 [2]: > 22 µM
Ratio CC50/EC50 [4]: 1.3
EC50 [5]: 16.9 µM

Structure (SMILES): CCOc1ccc2c(=O)cc(CC)oc2c1CN1CCN(C(=O)C(=O)c2c[nH]c3ccccc23)CC1
CC50 [1]: > 20.5 µM
EC50 [2]: > 20.5 µM
EC50 [5]: > 20.5 µM

remaining at […] [6]: 100%
remaining at 0.5 h [7]: 64%
Structure (SMILES): Cc1cc(=O)oc2c3c(ccc12)OC(C)(C)[C@H](OC(=O)[C@@]12CC[C@@](C)(C(=O)O1)C2(C)C)[C@@H]3OC(=O)[C@@]12CC[C@@](C)(C(=O)O1)C2(C)C

Structure (SMILES): CCc1cc(=O)c2ccc3c(c2o1)[C@@H](OC(=O)C12CCC(C)(C(=O)O1)C2(C)C)[C@@H](OC(=O)C12CCC(C)(C(=O)O1)C2(C)C)C(C)(C)O3 (some centres not stated)
CC50 [1]: 14.2 µM
remaining at […] [6]: 100%
remaining at 0.5 h [7]: 91%
EC50 [2]: 0.12 µM
Ratio CC50/EC50 [3]: 118.75
Ratio CC50/EC50 [4]: 71.25
EC50 [5]: 0.2 µM

Structure (SMILES): CCc1cc(=O)c2ccc(OCc3cccc(C(=O)OC)c3)c(COC(=O)C34CCC(C)(C(=O)O3)C4(C)C)c2o1 (configuration not stated)
CC50 [1]: > 36.5 µM
EC50 [2]: 0.93 µM
Ratio CC50/EC50 [3]: 39.2

Structure (SMILES): CCOc1ccc2c(=O)cc(CC)oc2c1CN1CCN(C(=O)C(=O)c2ccccc2)CC1
CC50 [1]: > 22.3 µM
EC50 [2]: 16.7 µM
Ratio CC50/EC50 [3]: >1.33
Ratio CC50/EC50 [4]: >1.37
EC50 [5]: 16.3 µM
